Fh CTSL1 inh: counter-screen for PFM18AAP inhibitors: inhibitors of F. hepatica cathepsin L1. inhibition, % at 5.96 µM. recombinant F. hepatica cathepsin L1, Z-Leu-Arg-MCA fluorescence. AID 1906. hit rate 0.49% among 300,000;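 active means inhibition above the mean of all tested compounds plus 3 SD, set per screening campaign, cut at about 17% in these data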;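 further: 0% = plate median of test compound wells and 100% = 1 µM Z-Phe-Ala-diazomethylketone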
TDP2 absorb: TDP2 (human) inhibition, absorbance primary screen | AID 720702 | recombinant TDP2, T5PNP hydrolysis, p-nitrophenol absorbance 415 nm | O95551 | hit rate 0.34% among 370,000 | inhibition, % at 12.8 µM;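 active means inhibition above the mean of all tested compounds plus 3 SD, set per campaign, cut at about 25% in these data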;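 further: 0% = DMSO with enzyme and 100% = buffer with substrate but no TDP2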
Target sequence (O95551 whole entry, looked up): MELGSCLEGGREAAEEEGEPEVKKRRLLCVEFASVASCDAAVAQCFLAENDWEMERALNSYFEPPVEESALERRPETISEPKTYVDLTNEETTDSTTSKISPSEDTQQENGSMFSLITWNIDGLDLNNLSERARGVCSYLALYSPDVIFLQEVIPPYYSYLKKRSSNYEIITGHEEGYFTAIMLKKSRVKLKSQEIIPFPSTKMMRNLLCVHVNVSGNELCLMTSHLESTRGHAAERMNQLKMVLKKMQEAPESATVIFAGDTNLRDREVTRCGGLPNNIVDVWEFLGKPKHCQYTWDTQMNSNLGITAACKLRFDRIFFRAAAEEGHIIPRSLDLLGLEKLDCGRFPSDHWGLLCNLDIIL
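System: recombinant human TDP2 / Amount: 120 nM TDP2 per well / Also added: 5 mM T5PNP chromogenic substrate / Doses: 12.8 µM single point, 1% DMSO / Incubation: 2 h at 37 °C / Detection: p-Nitrophenol epi absorbance / Evaluation: % inhibition relative to enzyme-containing and enzyme-free wells / Repeats: singlicate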
PAD4 inh: PAD4 (human) enzyme inhibition; recombinant PAD4, RCA probe fluorescence polarization; inhibition, % at 6.36 µM; hit rate 0.41% among 330,000; AID 485272;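 active means percent inhibition above a cutoff equal to the mean of all tested compounds plus 3 SD, cut at about 15% in these data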;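 further: 0% = PAD4 with RCA probe and DMSO and 100% = probe without PAD4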
GSTO1 counter: GSTO1 inhibition, counter-screen for RBBP9 inhibitors; P78417; recombinant GSTO1, activity-based probe fluorescence polarization; inhibition, % at 5.96 µM; hit rate 1.1% among 300,000;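 active means inhibition above the campaign mean inhibition plus 3 SD, cut at about 35% in these data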;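 further: 0% = GSTO1-1 with DMSO and 100% = wells lacking GSTO1-1 enzyme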
Target sequence (P78417 whole entry, looked up): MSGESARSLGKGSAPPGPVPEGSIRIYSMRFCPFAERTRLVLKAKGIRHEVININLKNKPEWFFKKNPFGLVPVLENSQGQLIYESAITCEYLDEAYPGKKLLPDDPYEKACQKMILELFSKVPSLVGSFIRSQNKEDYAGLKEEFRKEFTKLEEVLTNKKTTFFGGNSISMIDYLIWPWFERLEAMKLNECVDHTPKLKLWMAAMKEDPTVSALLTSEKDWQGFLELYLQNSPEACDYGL
PAD4 confirm: confirmation of human PAD4 inhibitors | AID 488796 | shares compounds with PAD4 inh | hit rate 28% among 1,200 | inhibition, % at 6.36 µM | recombinant PAD4, RCA probe fluorescence polarization;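 active means mean inhibition across replicates above the hit cutoff set by the earlier primary screen, cut at about 15% in these data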;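 further: inhibitors block active-site labeling by the probe so polarization falls; 0% = PAD4 with probe and DMSO and 100% = probe without PAD4 enzyme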
* = called active by the depositor; x = no result given. Hits are enriched below; roughly 1.4% of the tested compounds scored in any of these assays.

SMILES	Fh CTSL1 inh	TDP2 absorb	PAD4 inh	GSTO1 counter	PAD4 confirm
Cc1ccccc1C1CC(=O)Oc2cc(O)ccc21 (stereo unspecified)	x	x	82*	x	78*
OC(c1ccccc1)(c1ccccc1)C1CCN(CCCOc2cccc(F)c2)CC1	x	3	x	x	x
CC(=O)C1=C(c2cccc([N+](=O)[O-])c2)N(C(C)=O)n2c(C)nnc2S1	-11	-14	19*	3	23*
O=S1(=O)c2ccc(Br)cc2OC[C@@H](Cc2ccccc2)N1Cc1cn(Cc2ccc(C(F)(F)F)cc2)nn1	x	-2	x	x	x
O=S(=O)(Nc1ccc(C(F)(F)F)cc1)c1cccs1	-3	3	-2	4	x
CN(C)c1nc(N/N=C/c2c[nH]c3ccccc23)nc(N2CCOCC2)n1	0	1	0	3	x
CC(COc1cccc(Cl)c1)CN1CCC(C(O)(c2ccccc2)c2ccccc2)CC1 (stereo unspecified)	x	-2	x	x	x
CN(CCO)S(=O)(=O)c1ccc2c(c1)C(=NO)c1cc(S(=O)(=O)N(C)CCO)ccc1-2	-3	1	15*	-8	-8
COCCOC(=O)C(C#N)c1nc2ccccc2nc1N1CCCC1 (stereo unspecified)	1	0	18*	5	9
CCc1nc2ccc(C(=O)NCCc3ccccn3)cn2c1N(C)Cc1ccc(N(C)C)cc1	x	2	x	x	x
C[C@@H]1CN([C@H](C)CO)C(=O)CCCn2nncc2CO[C@H]1CN(C)S(=O)(=O)c1ccc(C#N)cc1	x	5	x	x	x
CCn1c2ccccc2c2cc(NC(=O)COC(=O)c3cc(Cl)cc(Cl)c3)ccc21	x	3	x	x	x
COc1ccc(OC)c(N(C)S(=O)(=O)c2ccc3c(c2)N(C(C)=O)CCO3)c1	-2	4	18*	2	-2
Cc1nc2ccccc2n2c(O)c(CC(=O)O)cc12	1	8	75*	14	39*
C[C@H]1Cn2cnc(C(=O)NCc3ccc(CNC(=O)OC(C)(C)C)cc3)c2C(=O)N1	x	-5	x	x	x
Nn1c(SCc2ccccc2)nc2c(cnn2-c2ccccc2)c1=O	-1	1	18*	5	3
Cc1ccc2[nH]cc(S(=O)(=O)c3ccc(C(C)C)cc3)c(=O)c2c1	9	3	-3	-1	x
O=C(OCn1ncc(Br)c(Br)c1=O)c1ccccc1Cl	5	x	34*	37*	32*
CCN(CC)S(=O)(=O)c1ccc(N=NC2=C(O)CCCC2=O)cc1	0	7	168*	8	4
CC(C)c1ccc(N2C(=O)CSC23C(=O)N2CCCc4cccc3c42)cc1 (stereo unspecified)	3	7	15*	5	20*
CC1CCCCC1C(=O)N1CCC(Oc2cccnc2)CC1 (stereo unspecified)	x	8	x	x	x
O=c1oc2ccc(NS(=O)(=O)c3cccc4cccnc34)cc2s1	-2	-12	36*	31	23*
CC(c1ccccc1)N1CC[C@H]2C=CC[C@@H](C(=O)Nc3ccc(F)c(F)c3)[C@H]2C1=O (stereo partly specified)	x	-1	x	x	x
Nc1ccc(-c2c3ccc(=O)cc-3oc3cc(O)ccc23)c(C(=O)O)c1	x	x	21*	x	15
O=C(c1ccc(Cl)c(S(=O)(=O)N2CCOCC2)c1)N1CCCC1	9	-16	16*	3	1
SMILES	Fh CTSL1 inh	TDP2 absorb	PAD4 inh	GSTO1 counter	PAD4 confirm
Cc1ccc(C2(C)NC(=O)N(CC(=O)NC(=O)NC(C)(C)C)C2=O)cc1 (stereo unspecified)	-4	3	16*	9	-6
CC(=O)C[C@H](O)CC(=O)[C@H]1OC(=O)CC/C=C\Cc2ccccc21	x	12	22*	x	0
COc1cc(C(=O)Nc2cccc3ncccc23)cc(OC)c1OC	0	-15	3	2	x
CCCN(C(=O)CCc1cn(CCC)c2ccccc12)c1ccc(Oc2cccnc2)cc1	x	-8	x	x	x
Oc1ccc(Oc2ccccc2F)c2cccnc12	x	2	x	x	x
CCOC(=O)[C@]12CCCC=C1N(Cc1ccc(OC)cc1)C(=O)[C@@H]2CC(=O)NCCC(C)C	x	9	x	x	x
C#CCOCCOCCOCCNc1nc(N2CCN(C(=O)[C@H](CCCCN)n3cc([C@@H](N)C(C)CC)nn3)CC2)nc(N2CCN(C(=O)[C@H](Cc3cc4ccccc4[nH]3)n3cc([C@@H](N)CC(C)C)nn3)CC2)n1 (stereo partly specified)	6	x	16*	-3	4
Cc1nonc1C(=O)N/N=C/c1ccc([N+](=O)[O-])o1	5	-5	-7	24	x
CC(C)(C)c1ccc2c(c1)C(=O)c1ccccc1C2=O	3	-4	2	3	x
COc1ccc(-c2oc3cc(OC(C)=O)cc(OC(C)=O)c3c(=O)c2OC)cc1	x	4	x	x	x
COc1ccccc1C1CC(c2cccs2)=Nc2ccccc2S1 (stereo unspecified)	-2	11	23*	1	2
CCOC(=O)N1CCc2[nH]c3ccc(C)cc3c2C1	-3	21	1	8	x
COc1cccc(NS(=O)(=O)c2cc3c(cc2C)N(C)CCO3)c1	1	1	-2	3	x
C[C@H](O)[C@@H]1CN2CCc3c([nH]c4c(-c5ccccc5)cccc34)[C@@H]2C[C@@H]1N(C)C(=S)NCCc1ccccc1	x	1	x	x	x
CCc1cccc(NS(=O)(=O)c2ccc3c(c2)CCC(=O)N3)c1	-2	1	16*	2	-4
CCc1ccc(C(=O)Cn2ncc(Cl)c(Cl)c2=O)cc1	2	10	6	21	x
O=C(CN1c2cccc3cccc(c23)S1(=O)=O)Nc1ccc(S(=O)(=O)N2CCOCC2)cc1	8	-2	17*	-1	32*
COc1ccc(-n2c(SCC(=O)N3CCCCC3C)nnc2-c2ccncc2)cc1 (stereo unspecified)	x	10	x	x	x
CS/C(=N\S(=O)(=O)c1cccs1)NC(=O)CSc1nc2ccccc2s1	-1	4	18*	-26	7
c1ccc(-c2noc(CSc3nc4ccccc4o3)n2)cc1	0	3	5	2	x
O=C(NCCc1c[nH]c2ccccc12)OCc1cn(Cc2cccc(F)c2F)nn1	x	-1	x	x	x
COc1cc2c(cc1OC)C(c1ccc(Br)cc1)N(C(=O)c1ccccc1C(=O)O)CC2 (stereo unspecified)	-2	-17	0	3	x
CCc1ccc(CNc2ccc(N3CCN(C(C)=O)CC3)cc2)cc1	-2	12	29*	29	2
CC(C)COc1ccc(C(=O)NC(CC(C)C)C(=O)O)cc1 (stereo unspecified)	9	-8	-2	8	x
COCc1cc(C)nc(SCC(=O)Nc2ccc3c(c2)n(C)c(=O)n3C)c1C#N	1	6	197*	0	2
CNC(=O)c1c(C)[nH]c(=S)c(C#N)c1-c1ccco1	4	-10	26*	8	3
CC(C(Sc1ccccc1N)c1ccccc1)[N+](=O)[O-] (stereo unspecified)	-1	2	18*	-2	15*
Cn1c(/C(C#N)=C/c2cccc(O)c2)nc2ccccc21	0	-2	-3	4	x
C(=Nc1ccc(N2CCOCC2)cc1)c1c[nH]c2ccccc12	1	15	17*	16	-4
COC(=O)c1ccccc1NC(=S)N1CCC(N2CCCCC2)CC1	-2	-6	-7	10	x
